The source of these data is ChEMBL document CHEMBL1156961, “Inhibition of Escherichia coli glycosyltransferase MurG and Mycobacterium tuberculosis Gal transferase by uridine-linked transition state mimics” (Bioorg Med Chem, 2010).

In general, inhibition refers to how much of the control response was suppressed. Usually IC50 stands for the concentration at which inhibition is half-maximal.

Calls of active or inactive are those of the source. The calls are words filed in the database; no cut-off is given here.

The target in assay [1] is T1, Galactofuranosyltransferase GlfT2 (Mycobacterium tuberculosis) (UniProt O53585).
T1 sequence (whole entry): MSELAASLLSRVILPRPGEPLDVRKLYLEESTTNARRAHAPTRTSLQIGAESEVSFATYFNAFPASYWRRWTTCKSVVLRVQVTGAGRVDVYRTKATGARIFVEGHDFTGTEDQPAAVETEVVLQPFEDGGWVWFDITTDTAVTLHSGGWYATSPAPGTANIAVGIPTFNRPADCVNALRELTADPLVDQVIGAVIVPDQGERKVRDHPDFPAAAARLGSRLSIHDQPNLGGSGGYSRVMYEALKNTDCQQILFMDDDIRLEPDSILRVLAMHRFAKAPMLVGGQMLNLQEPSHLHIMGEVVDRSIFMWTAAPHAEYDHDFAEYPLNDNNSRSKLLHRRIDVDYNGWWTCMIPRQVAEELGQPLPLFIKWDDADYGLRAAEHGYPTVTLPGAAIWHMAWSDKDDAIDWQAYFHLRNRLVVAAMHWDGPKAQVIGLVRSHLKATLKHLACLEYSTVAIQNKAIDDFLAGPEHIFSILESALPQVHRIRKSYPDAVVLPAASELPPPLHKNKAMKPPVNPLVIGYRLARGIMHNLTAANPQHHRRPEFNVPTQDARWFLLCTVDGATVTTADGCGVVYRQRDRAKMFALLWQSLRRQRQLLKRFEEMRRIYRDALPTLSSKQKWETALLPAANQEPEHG
The experiment in a line: Inhibition of Mycobacterium tuberculosis GlfT2 assessed as incorporation of [14C]Gal at 1 mM by scintillation counting.

Assay [2] deals with Escherichia coli. As to the kind of experiment: Inhibition of Escherichia coli recombinant C terminal His-tagged MurG expressed in Escherichia coli C43 assessed as inhibition of […] labelled lipid intermediate 2 formation at 1 mM over 15 mins by scintillation counting.
A short description of assay [3]: Inhibition of Escherichia coli recombinant C terminal His-tagged MurG expressed in Escherichia coli C43 assessed as inhibition of [3H]UDPGlc labelled lipid intermediate 2 formation over 15 mins by scintillation counting.
Another assay deals with Pseudomonas putida. The experiment in a line: Antibacterial activity against Pseudomonas putida ATCC 33015 at 100 ug/ml after 24 hrs. In kind it is functional, organism-based. The method in brief:
(§1)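 LB broth culture grown overnight at 37 °C from a single colony, diluted to 2% in fresh LB and mixed 1:1 with sterile aqueous compound (200 μg/ml or 1 mg/ml solution) or water. Incubated at 37 °C, growth followed by OD595 at 3, 6 and 24 h.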

The next assay has as its system Bacillus subtilis. As to the kind of experiment: Antibacterial activity against Bacillus subtilis W23 at 100 ug/ml after 24 hrs. The format is functional, organism-based. The method in brief: as §1
Assay [4] concerns Escherichia coli. The experiment in a line: Antibacterial activity against Escherichia coli BL21 at 100 ug/ml after 24 hrs. In kind it is functional, organism-based. A digest of the protocol:
as §1

Take `COc1cccc([C@H]2N[C@@](C)(C(=O)NCC(=O)NC[C@H]3O[C@@H](n4ccc(=O)[nH]c4=O)[C@H](O)[C@@H]3O)[C@H]3C(=O)N(c4ccccc4)C(=O)[C@@H]23)c1OC`: in assay [1], the inhibition stood at 0%.

Regarding `COc1ccccc1[C@H]1N[C@@](C)(COC(=O)CCC(=O)OC[C@H]2O[C@@H](n3ccc(=O)[nH]c3=O)[C@H](O)[C@@H]2O)[C@H]2C(=O)N(c3ccccc3)C(=O)[C@@H]12` (mixture of isomers), the inhibition in assay [1] was 0%.

For the compound `COC(=O)[C@H]1[C@@H](c2ccccc2OC)N[C@@](C)(C(=O)N2CCC[C@H]2C(=O)NC[C@H]2O[C@@H](n3ccc(=O)[nH]c3=O)[C@H](O)[C@@H]2O)[C@H]1C(=O)OC`, the inhibition in assay [1] turned out to be 0%.

As for `COC(=O)[C@@H]1[C@@H]2C(=O)N(CC(=O)NC[C@H]3O[C@@H](n4ccc(=O)[nH]c4=O)[C@H](O)[C@@H]3O)C(=O)[C@@H]2N[C@@H]1c1ccccc1`, the results for the inhibition (in assay [1]; in the assay with Escherichia coli [2]) were 80% and 0%, respectively.

With `COC(=O)[C@@H]1[C@@H]2C(=O)N(CC(=O)NC[C@H]3O[C@@H](n4ccc(=O)[nH]c4=O)[C@H](O)[C@@H]3O)C(=O)[C@@H]2N[C@@H]1c1ccc(OC)c(OC)c1`, in assay [1], the inhibition came to 0%. The IC50 in assay [3] is 4 mM.

As for `COC(=O)[C@H]1[C@@H](c2ccccc2OC)N[C@@](C)(C(=O)NCC(=O)NC[C@H]2O[C@@H](n3ccc(=O)[nH]c3=O)[C@H](O)[C@@H]2O)[C@@H]1C(=O)OC` (mixture of isomers), the inhibition in assay [1] came out at 0%. Further, the IC50 in assay [3] was greater than 5 mM.

For the compound `COc1ccccc1[C@H]1N[C@@](C)(COC(=O)CC(=O)OC[C@H]2O[C@@H](n3ccc(=O)[nH]c3=O)[C@H](O)[C@@H]2O)[C@H]2C(=O)N(c3ccccc3)C(=O)[C@@H]12`, the inhibition in assay [1] worked out at 0%.

Take `COC(=O)[C@@H]1[C@@H]2C(=O)N(CC(=O)NC[C@H]3O[C@@H](n4ccc(=O)[nH]c4=O)[C@H](O)[C@@H]3O)C(=O)[C@@H]2N[C@@H]1c1ccccc1OC`: the inhibition (in assay [1]; in the assay with Escherichia coli [2]) was 0% in each case.

As to `COc1ccccc1[C@H]1N[C@@](C)(C(=O)N2CCC[C@H]2C(=O)NC[C@H]2O[C@@H](n3ccc(=O)[nH]c3=O)[C@H](O)[C@@H]2O)[C@H]2C(=O)NC(=O)[C@@H]12`, the concentration for half-maximal inhibition (IC50) in assay [3] was greater than 5 mM.

Regarding `COC(=O)[C@@H]1[C@@H]2C(=O)N(CC(=O)NC[C@H]3O[C@@H](n4ccc(=O)[nH]c4=O)[C@H](O)[C@@H]3O)C(=O)[C@@H]2N[C@@H]1c1cccc(OC)c1OC`, the inhibition in the assay on Escherichia coli [2] is 0%.

Consider `COc1ccccc1[C@H]1N[C@@](C)(C(=O)NCC(=O)NC[C@H]2O[C@@H](n3ccc(=O)[nH]c3=O)[C@H](O)[C@@H]2O)[C@H]2C(=O)N(c3ccccc3)C(=O)[C@@H]12` (mixture of isomers), for which, in assay [1], the inhibition was determined as 0%. For the same compound, the outcome with Pseudomonas putida, in the assay with Bacillus subtilis and with Escherichia coli [4] was inactive.

Regarding `C[C@@]1(C(=O)NCC(=O)NC[C@H]2O[C@@H](n3ccc(=O)[nH]c3=O)[C@H](O)[C@@H]2O)N[C@H]([C@H](O)CO)[C@@H]2C(=O)N(c3ccccc3)C(=O)[C@@H]21`, the inhibition in assay [1] was 0%.

Consider `COC(=O)[C@@H]1[C@H]2C(=O)N(CC(=O)NC[C@H]3O[C@@H](n4ccc(=O)[nH]c4=O)[C@H](O)[C@@H]3O)C(=O)[C@@H]2N[C@@H]1c1ccccc1OC`, for which the inhibition in assay [1] was 0%; in the assay with Escherichia coli [2], 22%.

`COC(=O)[C@H]1[C@@H](c2ccccc2OC)N[C@@](C)(C(=O)N2CCC[C@H]2C(=O)NC[C@H]2O[C@@H](n3ccc(=O)[nH]c3=O)[C@H](O)[C@@H]2O)[C@@H]1C(=O)OC` (mixture of isomers): the inhibition in assay [1] came to 0%.
